Reference: ChEMBL document CHEMBL4251566 (Eur J Med Chem, 2018)

Tests used:
[1] = molecular target: Tyrosine-protein kinase BTK (Homo sapiens, UniProt Q06187); test: Inhibition of recombinant full-length N-terminal His-tagged human BTK expressed in baculovirus infected Sf9 insect cells using Poly(4:1 Glu,Tyr) peptide substrate incubated for 60 mins by ADP-Glo luminescence assay
Ramos [2] = test: Antiproliferative activity against human Ramos cells after 72 hrs by CCK-8 assay
Raji = test: Antiproliferative activity against human Raji cells after 72 hrs by CCK-8 assay; assay type: functional, cell-based
In short: (§1)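 CCK-8 viability assay. Cells were seeded at 3000/well in RPMI-1640 with 10% FBS at 37 °C, 5% CO2, for 4 h before treatment. Exposure was 72 h at five concentrations (1.25, 5, 10, 20, 40 µM), each in five replicates. Absorbance was read at 450 nm. IC50 came from dose-response curves, as the mean of at least three separate experiments.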

NAMALVA = test: Antiproliferative activity against human NAMALWA cells after 72 hrs by CCK-8 assay; assay type: functional, cell-based; in short: as §1
[3] = molecular target: T1, Tyrosine-protein kinase JAK3 (Homo sapiens, UniProt P52333); test: Inhibition of recombinant N-terminal GST-tagged human JAK3 (781 to end residues) expressed in baculovirus infected Sf9 insect cells using Poly(4:1 Glu,Tyr) peptide substrate incubated for 60 mins by ADP-Glo luminescence assay
T1 sequence (P52333 whole entry): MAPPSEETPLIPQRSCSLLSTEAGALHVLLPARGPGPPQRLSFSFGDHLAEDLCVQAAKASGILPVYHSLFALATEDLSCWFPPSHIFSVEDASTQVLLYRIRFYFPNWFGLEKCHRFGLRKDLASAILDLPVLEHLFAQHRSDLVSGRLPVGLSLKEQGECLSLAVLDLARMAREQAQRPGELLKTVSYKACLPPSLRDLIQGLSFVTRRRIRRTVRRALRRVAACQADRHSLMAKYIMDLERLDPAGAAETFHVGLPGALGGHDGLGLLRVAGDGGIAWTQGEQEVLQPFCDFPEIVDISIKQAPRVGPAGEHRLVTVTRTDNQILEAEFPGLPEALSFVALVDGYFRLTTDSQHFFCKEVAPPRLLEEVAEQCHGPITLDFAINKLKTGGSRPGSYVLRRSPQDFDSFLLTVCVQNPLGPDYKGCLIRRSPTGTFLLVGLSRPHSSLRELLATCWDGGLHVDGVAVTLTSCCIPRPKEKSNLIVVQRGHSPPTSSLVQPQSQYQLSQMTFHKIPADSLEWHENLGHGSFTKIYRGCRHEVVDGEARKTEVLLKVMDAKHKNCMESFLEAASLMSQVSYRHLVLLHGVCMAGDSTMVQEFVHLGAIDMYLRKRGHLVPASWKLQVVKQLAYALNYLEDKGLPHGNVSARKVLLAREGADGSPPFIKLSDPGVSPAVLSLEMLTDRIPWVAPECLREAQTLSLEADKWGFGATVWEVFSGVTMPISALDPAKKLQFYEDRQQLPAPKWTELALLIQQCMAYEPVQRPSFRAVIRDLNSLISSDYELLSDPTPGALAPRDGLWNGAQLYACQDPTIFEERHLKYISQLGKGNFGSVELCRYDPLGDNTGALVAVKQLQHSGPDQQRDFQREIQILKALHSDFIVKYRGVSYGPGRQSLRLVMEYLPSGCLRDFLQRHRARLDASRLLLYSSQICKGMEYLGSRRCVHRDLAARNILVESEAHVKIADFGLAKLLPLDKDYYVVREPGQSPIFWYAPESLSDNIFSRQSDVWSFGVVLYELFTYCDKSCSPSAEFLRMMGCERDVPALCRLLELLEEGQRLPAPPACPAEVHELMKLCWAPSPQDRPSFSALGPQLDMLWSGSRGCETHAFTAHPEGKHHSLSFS
In short: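 ADP-Glo luminescent kinase assay. The kinase reaction ran 60 min at room temperature in 1× kinase buffer. ADP-Glo reagent was added to stop the reaction and deplete ATP, followed by 40 min at room temperature. Detection reagent then converted ADP to ATP for a luciferase readout, followed by 30 min at room temperature. Luminescence was integrated over 0.5–1 s, and IC50 came from curve fitting.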

Ramos [4] = test: Induction of apoptosis in human Ramos cells assessed as necrotic cells at 10 uM after 72 hrs by Annexin V-FITC/propidium iodide staining based flow cytometry (reference value: 0.7%); assay type: functional
Ramos [5] = test: Induction of apoptosis in human Ramos cells assessed as early apoptotic cells at 10 uM after 72 hrs by Annexin V-FITC/propidium iodide staining based flow cytometry (reference value: 0.0%); assay type: functional
PBMC = test: Cytotoxicity against human PBMCs assessed as induction of morphological changes at <10 uM after 24 hrs by AO/PI staining-based phase contrast microscopy; assay type: cell-based
Ramos [6] = test: Induction of apoptosis in human Ramos cells assessed as total apoptosis rate at 10 uM after 72 hrs by Annexin V-FITC/propidium iodide staining based flow cytometry relative to control
Ramos [7] = test: Induction of apoptosis in human Ramos cells assessed as viable cells at 10 uM after 72 hrs by Annexin V-FITC/propidium iodide staining based flow cytometry (reference value: 98.7%); assay type: functional; conditions: read-out: Activity
Ramos [8] = test: Induction of apoptosis in human Ramos cells assessed as late apoptotic cells at 10 uM after 72 hrs by Annexin V-FITC/propidium iodide staining based flow cytometry (reference value: 0.5%); assay type: functional

Chain of Tyrosine-protein kinase BTK (Q06187 whole entry): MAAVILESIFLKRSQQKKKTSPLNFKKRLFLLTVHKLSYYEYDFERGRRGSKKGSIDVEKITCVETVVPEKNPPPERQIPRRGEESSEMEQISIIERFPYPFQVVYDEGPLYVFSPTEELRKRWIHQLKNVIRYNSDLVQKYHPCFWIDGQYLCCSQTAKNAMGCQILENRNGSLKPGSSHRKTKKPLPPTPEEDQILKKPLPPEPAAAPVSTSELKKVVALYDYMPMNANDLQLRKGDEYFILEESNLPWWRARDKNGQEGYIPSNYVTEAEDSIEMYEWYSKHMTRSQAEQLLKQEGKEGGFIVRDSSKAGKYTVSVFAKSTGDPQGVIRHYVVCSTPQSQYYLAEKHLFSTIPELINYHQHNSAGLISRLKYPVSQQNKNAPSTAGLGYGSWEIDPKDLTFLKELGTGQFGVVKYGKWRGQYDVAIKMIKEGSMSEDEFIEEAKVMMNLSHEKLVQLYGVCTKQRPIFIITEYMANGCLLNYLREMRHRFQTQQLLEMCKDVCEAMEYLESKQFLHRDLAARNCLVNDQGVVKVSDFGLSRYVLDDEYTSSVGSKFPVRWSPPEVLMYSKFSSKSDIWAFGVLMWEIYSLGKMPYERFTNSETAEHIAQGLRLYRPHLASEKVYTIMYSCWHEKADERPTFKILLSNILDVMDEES

| Structure (SMILES) | IC50 [1] [µM] | IC50 (Ramos [2]) [µM] | IC50 (Raji) [µM] | IC50 (NAMALVA) [µM] | IC50 [3] [µM] | Activity (Ramos [4]) [%] | Activity (Ramos [5]) [%] | Activity (PBMC) [%] | Activity (Ramos [6]) [%] | viability at 10 µM (Ramos [7]) [%] | Activity (Ramos [8]) [%] |
| --- | --- | --- | --- | --- | --- | --- | --- | --- | --- | --- | --- |
| C=CC(=O)Nc1cccc(Nc2nc(Nc3ccc(OC)c(OCCCN4CCOCC4)c3)ncc2Cl)c1 | 0.0008 | 7.31 | 3.86 | 5.17 | 0.00069 |  |  |  |  |  |  |
| C=CC(=O)Nc1cccc(Nc2nc(Nc3ccc(OCCCN4CCN(CC)CC4)cc3C)ncc2F)c1 | 0.09 | 18.5 | 26 | 26.6 | > 0.1 |  |  |  |  |  |  |
| C=CC(=O)N1CCC[C@@H](n2nc(-c3ccc(Oc4ccccc4)cc3)c3c(N)ncnc32)C1 [IBRUTINIB] |  | 6.62 | 20.9 | 10.5 |  | 0.1 | 37 | 50 | 47.9 | 52 |  |
| C=CC(=O)Nc1cccc(Nc2nc(Nc3ccc(OC)c(OCCCN4CCOCC4)c3)ncc2F)c1 | 0.0007 | 11.3 | 13.9 | 3.17 | 0.00095 |  |  |  |  |  |  |
| C=CC(=O)Nc1cccc(Nc2nc(Nc3ccc(OCCCN4CCOCC4)c(Cl)c3)ncc2Cl)c1 | 0.0007 | 2 | 22.5 | 19.4 | 0.00106 |  |  |  |  |  |  |
| C=CC(=O)Nc1cccc(Nc2nc(Nc3ccc(OCCCN4CCN(C)CC4)cc3C)ncc2Cl)c1 | 0.0817 | 22.6 | 25 | 24.6 | 0.0911 |  |  |  |  |  |  |
| C=CC(=O)Nc1cccc(Nc2nc(Nc3ccc(OCC(=O)N4CCOCC4)c(OC)c3)ncc2F)c1 | 0.0171 | > 40 | 11.2 | 15 | 0.0112 |  |  |  |  |  |  |
| C=CC(=O)Nc1cccc(Nc2nc(Nc3ccc(OCCCN4CCN(CC)CC4)c(Cl)c3)ncc2Cl)c1 | 0.0005 | 5.72 | 11.4 | 2.41 | 0.00091 |  |  |  |  |  |  |
| C=CC(=O)Nc1cccc(Nc2nc(Nc3ccc(OCCCN4CCN(CC)CC4)cc3C)ncc2Cl)c1 | > 0.1 | 14.4 | 35.3 | 35.2 | > 0.1 |  |  |  |  |  |  |
| C=CC(=O)Nc1cccc(Nc2nc(Nc3ccc(OCCCN4CCOCC4)cc3C)ncc2Cl)c1 | 0.0893 | 18.7 | 25.5 | 28 | > 0.1 |  |  |  |  |  |  |
| C=CC(=O)Nc1cccc(Nc2nc(Nc3ccc(OCC(=O)N4CCOCC4)c(OC)c3)ncc2Cl)c1 | 0.0105 | > 40 | 22.5 | 17.2 | 0.0216 |  |  |  |  |  |  |
| C=CC(=O)Nc1cccc(Nc2nc(Nc3ccc(OCC(=O)N4CCOCC4)cc3)ncc2Cl)c1 | 0.001 | 25.6 | 5.68 | 4.42 | 0.00139 |  |  |  |  |  |  |
| C=CC(=O)Nc1cccc(Nc2nc(Nc3ccc(OCCOC)cc3)ncc2F)c1 [SPEBRUTINIB] |  | 14.2 | 25.3 | 3.42 | 0.0225 | 4.3 | 21.1 |  | 41.5 | 54.2 | 20.4 |
| C=CC(=O)Nc1cccc(Nc2nc(Nc3ccc(OCCCN4CCOCC4)c(OC)c3)ncc2Cl)c1 | 0.0313 | 2.49 | 5.92 | 14.4 | 0.00677 |  |  |  |  |  |  |
